Measurements: ChEMBL document CHEMBL2062373, “Discovery of pyrroloaminopyrazoles as novel PAK inhibitors” (J Med Chem, 2012)
pEC50, pKi: −log10 of the molar value. In brackets after ≈: the same amount, converted by molar mass.

Key:
[1] = Half life in rat at 5 mg/kg, iv and 10 mg/kg, po; type: ADME, organism-based; settings: in vivo
[2] = Oral bioavailability in rat at 10 mg/kg; type: ADME, organism-based; settings: in vivo
[3] = tested on: Mus musculus; assay: Free dug level in mouse xenografted with human HCT116 cells at 50 mg/kg, po SID for 15 days; type: ADME, organism-based, HCT-116; parameters: dose 50 mg/kg, route oral; settings: in vivo, 360 h
Method in brief: (§1)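 The read-out is free drug exposure, reported as unbound average concentration (free Cave) in nM. It was obtained from mice dosed orally at the stated regimen, sid or bid, during the xenograft efficacy study.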

[4] = target: T1, Cyclin-dependent kinase 2 (Homo sapiens, UniProt P24941)
[5] = tested on: HCT-116; assay: Antitumor activity against human HCT116 cells xenografted in mouse assessed as tumor growth inhibition at 25 mg/kg, po BID for 15 days; type: functional; settings: HCT-116, 360 h, read-out: TGI
[6] = Metabolic stability in human liver microsomes assessed as extraction ratio; type: ADME, Microsome; settings: read-out: ERH
[7] = Clearance in rat at 5 mg/kg, iv and 10 mg/kg, po; type: ADME, organism-based; settings: in vivo
[8] = Octanol/buffer partition coefficient, log D of the compound at pH 7.4; type: physicochemical
[9] = Volume of distribution at steady state in rat at 5 mg/kg, iv and 10 mg/kg, po; type: ADME, organism-based; settings: in vivo, read-out: Vdss
[10] = target: T2, Serine/threonine-protein kinase PAK 4 (Homo sapiens, UniProt O96013); assay: Inhibition of PAK4-mediated GEF-H1 phosphorylation at Ser810 by cell based assay; settings: for pEC50: read-out: EC50
T2 sequence (O96013 whole entry): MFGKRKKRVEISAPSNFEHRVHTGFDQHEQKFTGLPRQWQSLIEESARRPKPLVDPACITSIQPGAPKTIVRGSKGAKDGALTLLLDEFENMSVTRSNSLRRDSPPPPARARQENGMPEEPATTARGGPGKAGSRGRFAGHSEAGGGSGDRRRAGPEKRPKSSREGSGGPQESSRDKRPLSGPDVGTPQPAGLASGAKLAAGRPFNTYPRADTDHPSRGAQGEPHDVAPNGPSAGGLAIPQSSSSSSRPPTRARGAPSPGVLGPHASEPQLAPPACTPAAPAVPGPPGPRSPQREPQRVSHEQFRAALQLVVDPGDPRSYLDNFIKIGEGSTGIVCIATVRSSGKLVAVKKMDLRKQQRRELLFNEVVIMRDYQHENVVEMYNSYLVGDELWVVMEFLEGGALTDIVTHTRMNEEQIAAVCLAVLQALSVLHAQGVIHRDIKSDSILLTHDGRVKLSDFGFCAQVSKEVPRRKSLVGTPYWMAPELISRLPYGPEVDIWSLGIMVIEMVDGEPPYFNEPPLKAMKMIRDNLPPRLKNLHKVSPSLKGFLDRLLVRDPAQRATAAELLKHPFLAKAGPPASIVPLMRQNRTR

[11] = target: T2, Serine/threonine-protein kinase PAK 4; assay: Inhibition of PAK4
[12] = Efflux ratio of permeability from basolateral to apical side over apical to basolateral side in human Caco2 cells; type: ADME, cell-based; settings: Caco-2
[13] = tested on: Mus musculus; assay: Free dug level in mouse xenografted with human HCT116 cells at 25 mg/kg, po BID for 15 days; type: ADME, organism-based, HCT-116; parameters: dose 25 mg/kg, route oral; settings: in vivo, 360 h; method in brief: as §1
[14] = tested on: HCT-116; assay: Antitumor activity against human HCT116 cells xenografted in mouse assessed as tumor growth inhibition at 50 mg/kg, po SID for 15 days; type: functional; settings: HCT-116, 360 h, read-out: TGI
[15] = Aqueous solubility of the compound; type: physicochemical; settings: buffer
[16] = target: Serine/threonine-protein kinase 26 (Homo sapiens) (UniProt Q9P289); assay: Inhibition of MST4 at 1000 nM
Sequence of Serine/threonine-protein kinase 26 (Homo sapiens) (Q9P289 2-416 limits assumed): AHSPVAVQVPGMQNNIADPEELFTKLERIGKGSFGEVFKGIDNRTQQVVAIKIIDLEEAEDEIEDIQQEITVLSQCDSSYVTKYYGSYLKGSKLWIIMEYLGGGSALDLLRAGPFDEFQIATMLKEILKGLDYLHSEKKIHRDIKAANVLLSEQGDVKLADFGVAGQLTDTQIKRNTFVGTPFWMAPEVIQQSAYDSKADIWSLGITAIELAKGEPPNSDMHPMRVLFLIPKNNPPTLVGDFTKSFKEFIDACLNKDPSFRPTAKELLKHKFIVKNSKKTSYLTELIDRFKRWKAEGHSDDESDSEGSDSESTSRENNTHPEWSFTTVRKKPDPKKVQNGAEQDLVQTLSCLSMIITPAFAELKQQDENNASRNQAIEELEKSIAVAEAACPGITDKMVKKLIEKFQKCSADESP

[17] = species on record: Homo sapiens; assay: Inhibition of RSK at 1000 nM
[18] = Antitumor activity against human M24 cells xenografted in mouse assessed as tumor growth inhibition at 7.5 mg/kg, po BID for 15 days; type: functional; settings: M24, 360 h, read-out: TGI
[19] = target: T3, Lymphokine-activated killer T-cell-originated protein kinase (Homo sapiens) (UniProt Q96KB5); assay: Inhibition of PBK at 1000 nM
T3 sequence (whole entry): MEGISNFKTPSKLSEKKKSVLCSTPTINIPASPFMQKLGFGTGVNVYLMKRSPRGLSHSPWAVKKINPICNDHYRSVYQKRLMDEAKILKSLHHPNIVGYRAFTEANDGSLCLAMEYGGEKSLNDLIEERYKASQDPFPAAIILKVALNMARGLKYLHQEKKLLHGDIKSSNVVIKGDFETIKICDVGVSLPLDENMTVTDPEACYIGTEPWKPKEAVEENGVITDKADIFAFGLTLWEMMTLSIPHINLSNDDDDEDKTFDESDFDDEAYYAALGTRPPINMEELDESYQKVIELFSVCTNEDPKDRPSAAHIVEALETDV

[20] = Antitumor activity against human M24 cells xenografted in mouse assessed as tumor growth inhibition at 15 mg/kg, po BID for 15 days; type: functional; settings: M24, 360 h, read-out: TGI
[21] = species on record: Homo sapiens; assay: Inhibition of PKA at 1000 nM
[22] = tested on: Mus musculus; assay: Free dug level in mouse xenografted with human M24 cells at 7.5 mg/kg, po BID for 15 days; type: ADME, organism-based; parameters: dose 7.5 mg/kg, route oral; settings: in vivo, 360 h; method in brief: as §1
[23] = target: Mitogen-activated protein kinase 1 (Homo sapiens, UniProt P28482); assay: Inhibition of Erk2 at 1000 nM
Sequence of Mitogen-activated protein kinase 1 (P28482 whole entry): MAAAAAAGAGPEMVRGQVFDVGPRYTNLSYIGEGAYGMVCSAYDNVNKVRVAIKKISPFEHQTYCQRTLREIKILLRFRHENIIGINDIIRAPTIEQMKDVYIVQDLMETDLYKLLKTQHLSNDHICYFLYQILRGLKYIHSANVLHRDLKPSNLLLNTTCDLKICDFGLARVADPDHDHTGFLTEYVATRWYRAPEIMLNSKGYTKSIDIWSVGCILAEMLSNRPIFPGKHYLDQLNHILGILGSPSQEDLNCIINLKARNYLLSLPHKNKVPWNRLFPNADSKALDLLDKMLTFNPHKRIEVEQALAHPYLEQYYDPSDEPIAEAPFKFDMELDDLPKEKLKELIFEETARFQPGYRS

[24] = target: Serine/threonine-protein kinase MARK1 (Homo sapiens, UniProt Q9P0L2); assay: Inhibition of MARK at 1000 nM
Sequence of Serine/threonine-protein kinase MARK1 (Q9P0L2 whole entry, looked up): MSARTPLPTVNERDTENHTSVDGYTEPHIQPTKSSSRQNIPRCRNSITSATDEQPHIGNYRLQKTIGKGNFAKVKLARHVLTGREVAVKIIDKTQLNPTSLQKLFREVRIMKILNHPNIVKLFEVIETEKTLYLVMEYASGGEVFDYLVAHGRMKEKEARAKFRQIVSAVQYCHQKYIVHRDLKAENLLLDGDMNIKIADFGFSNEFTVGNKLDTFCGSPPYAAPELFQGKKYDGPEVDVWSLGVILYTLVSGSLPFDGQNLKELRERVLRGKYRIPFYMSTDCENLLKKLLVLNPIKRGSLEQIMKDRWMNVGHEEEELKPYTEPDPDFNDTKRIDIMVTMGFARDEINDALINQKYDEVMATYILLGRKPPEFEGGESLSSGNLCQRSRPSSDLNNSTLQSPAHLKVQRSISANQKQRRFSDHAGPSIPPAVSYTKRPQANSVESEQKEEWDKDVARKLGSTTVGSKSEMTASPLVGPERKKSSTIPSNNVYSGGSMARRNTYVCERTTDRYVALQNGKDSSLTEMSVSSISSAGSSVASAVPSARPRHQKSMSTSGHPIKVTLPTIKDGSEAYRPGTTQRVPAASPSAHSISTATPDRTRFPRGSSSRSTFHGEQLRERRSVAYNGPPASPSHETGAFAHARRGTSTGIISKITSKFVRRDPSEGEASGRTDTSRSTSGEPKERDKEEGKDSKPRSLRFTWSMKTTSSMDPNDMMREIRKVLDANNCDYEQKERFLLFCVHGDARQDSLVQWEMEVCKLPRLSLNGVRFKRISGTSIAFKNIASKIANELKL

[25] = tested on: Mus musculus; assay: Free dug level in mouse xenografted with human M24 cells at 15 mg/kg, po BID for 15 days; type: ADME, organism-based; parameters: dose 15 mg/kg, route oral; settings: in vivo, 360 h; method in brief: as §1
[26] = target: Glycogen synthase kinase-3 beta (Homo sapiens, UniProt P49841); assay: Inhibition of GSK3beta at 1000 nM
Sequence of Glycogen synthase kinase-3 beta (P49841 whole entry, looked up): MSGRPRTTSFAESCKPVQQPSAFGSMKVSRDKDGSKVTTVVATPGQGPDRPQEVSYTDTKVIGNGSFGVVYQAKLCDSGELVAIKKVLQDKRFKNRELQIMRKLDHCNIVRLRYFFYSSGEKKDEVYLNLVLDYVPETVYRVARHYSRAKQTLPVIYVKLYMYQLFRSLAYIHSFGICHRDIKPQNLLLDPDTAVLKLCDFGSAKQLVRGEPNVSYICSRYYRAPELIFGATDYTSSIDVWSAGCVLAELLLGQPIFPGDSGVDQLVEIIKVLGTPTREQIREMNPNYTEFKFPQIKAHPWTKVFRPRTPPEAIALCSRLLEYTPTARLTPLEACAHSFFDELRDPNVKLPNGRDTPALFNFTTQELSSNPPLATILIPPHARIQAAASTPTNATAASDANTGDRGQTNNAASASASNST

[27] = target: AMP-activated protein kinase, AMPK (Homo sapiens) (UniProt P54646+O43741+P54619+Q9UGJ0+Q9Y478+Q13131+Q9UGI9); assay: Inhibition of AMPK at 1000 nM; type: protein-complex assay
[28] = target: Cyclin-dependent kinase 7 (Homo sapiens) (UniProt P50613); assay: Inhibition of cdk7 at 1000 nM
Sequence of Cyclin-dependent kinase 7 (Homo sapiens) (P50613 whole entry, the tested form may be a part): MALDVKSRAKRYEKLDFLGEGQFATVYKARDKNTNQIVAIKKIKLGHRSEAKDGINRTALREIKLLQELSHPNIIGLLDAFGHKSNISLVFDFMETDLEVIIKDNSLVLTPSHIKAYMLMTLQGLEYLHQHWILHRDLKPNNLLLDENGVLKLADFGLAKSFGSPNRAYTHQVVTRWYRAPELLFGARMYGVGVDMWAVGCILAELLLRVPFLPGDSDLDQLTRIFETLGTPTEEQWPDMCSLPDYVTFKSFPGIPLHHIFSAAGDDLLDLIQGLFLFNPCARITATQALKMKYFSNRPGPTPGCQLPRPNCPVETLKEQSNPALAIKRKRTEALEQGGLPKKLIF

[29] = tested on: Mus musculus; assay: Down regulation of GEF-H1 phosphorylation in human HCT116 cells xenografted in mouse tumor at 80 mg/kg/day, sc administered via continuous infusion measured after 18 hrs; type: functional, HCT-116; settings: route subcutaneous
Method in brief: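 Tumour-bearing mice received drug by continuous infusion from an implanted subcutaneous pump at 80 mg/kg/day. Tumours were taken at 18 h and pGEF-H1 levels were measured. Downregulation is expressed as percent reduction.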

[30] = target: T1, Cyclin-dependent kinase 2; assay: Inhibition of CDK2 at 1 uM
[31] = Metabolic stability of the compound in human liver microsomes assessed as compound remaining after 30 mins; type: ADME, Microsome; settings: read-out: Stability

Row | Structure (SMILES) | half-life [1] [h] | bioavailability [2] [%] | hepatic extraction ratio [6] | clearance [7] [mL/min/kg] | logD [8] | Vd [9] [L/kg] | pEC50 [10] | pKi [11] | efflux ratio [12] | other results
1 | CN(C)C[C@@H](OC(=O)N1Cc2c(NC(=O)c3ccc(F)cc3)n[nH]c2C1(C)C)c1ccccc1 | 1.1 | 9 | 0.7 | 98 | 2.79 | 6.1 | 8.05 | 7.89 | 7 | Drug uptake(free) [3]: 70 nM; pKi [4]: 5.94; inhibition in vivo at 25 mg/kg [5]: 61%; Drug uptake(free) [13]: 25 nM; inhibition in vivo at 50 mg/kg [14]: 12%; solubility [15]: 404 µM (≈ 188 µg/mL)
2 | CN(C)C[C@@H](OC(=O)N1Cc2c(NC(=O)C3CCCCO3)n[nH]c2C1(C)C)c1ccccc1 (mixture of isomers) | – | – | 1 | – | 2.48 | – | – | – | 3.6 | –
3 | CN(C)C[C@@H](NC(=O)N1Cc2c(NC(=O)c3ccccc3)n[nH]c2C1(C)C)c1ccccc1 | – | – | 0.39 | – | 1.77 | – | – | 7.52 | 326 | pKi [4]: 5.74; solubility [15]: 395 µM (≈ 176 µg/mL); Activity [29]: 61%
4 | CN1CCN(C(=O)N2Cc3c(NC(=O)c4cccc(Oc5ccccc5)c4)n[nH]c3C2(C)C)[C@@H](Cc2ccccc2)C1 | – | – | – | – | 5.45 | – | 6.09 | – | – | inhibition [30]: 20%; remaining at 0.5 h [31]: 2%
5 | CN(C)C[C@@H](NC(=O)N1Cc2c(NC(=O)c3ccccc3F)n[nH]c2C1(C)C)c1ccccc1 | – | – | 0.38 | – | 2.33 | – | – | – | 231 | –
6 | CN(C)C[C@@H](OC(=O)N1Cc2c(NC(=O)c3ccccn3)n[nH]c2C1(C)C)c1ccccc1 | 0.7 | 2 | 0.67 | 146 | 2.23 | 4.8 | – | – | 1.61 | –
7 | CN1CCN(C(=O)N2Cc3c(n[nH]c3NC(=O)c3ccccc3)C2(C)C)C(c2ccccc2)C1 (stereo unspecified) | – | – | 0.7 | – | 3.2 | – | 7.68 | 6.68 | 187 | –
8 | CN(C)C[C@@H](NC(=O)c1ccc2[nH]nc(-c3nc4ccc(NCc5ccc(-c6ccccn6)cc5)cc4[nH]3)c2c1)c1ccccc1 | – | – | – | – | – | – | – | 8.55 | – | –
9 | CN(C)C[C@@H](NC(=O)c1ccc2[nH]nc(-c3nc4ccccc4[nH]3)c2c1)c1ccccc1 | – | – | – | – | 3.6 | – | 7.90 | 8.22 | – | –
10 | CN(C)C[C@H](c1ccccc1)N(C)C(=O)N1Cc2c(NC(=O)c3ccccc3)n[nH]c2C1(C)C | – | – | 0.5 | – | 2.68 | – | – | – | 53.6 | EC50 [10]: Not Active
11 | CN(C)C[C@@H](OC(=O)N1Cc2c(NC(=O)c3ccccc3)n[nH]c2C1(C)C)c1ccccc1 | – | – | – | – | 2.66 | – | – | – | – | pKi [4]: 5.70; solubility [15]: 434 µM (≈ 194 µg/mL)

Further lines, with some results ahead:

Row | half-life [1] [h] | bioavailability [2] [%] | hepatic extraction ratio [6] | clearance [7] [mL/min/kg] | logD [8] | Vd [9] [L/kg] | pEC50 [10] | pKi [11] | efflux ratio [12] | Structure (SMILES) | other results
12 | 1.3 | 45 | 0.55 | 37 | 1.61 | 4.3 | 9.00 | – | – | CN(C)C[C@@H](OC(=O)N1Cc2c(NC(=O)C(C)(C)C(F)(F)F)n[nH]c2C1(C)C)c1ccccc1 | inhibition [16]: > 70%; inhibition [17]: > 70%; inhibition in vivo at 7.5 mg/kg [18]: 67%; inhibition [19]: > 70%; inhibition in vivo at 15 mg/kg [20]: 87%; inhibition [21]: > 70%; Drug uptake(free) [22]: 13.9 nM; inhibition [23]: > 70%; inhibition [24]: > 70%; Drug uptake(free) [25]: 31 nM; inhibition [26]: > 70%; inhibition [27]: > 70%; inhibition [28]: > 70%
13 | – | – | 0.9 | – | 2.68 | – | 7.82 | – | 1.17 | CN(C)C[C@@H](OC(=O)N1Cc2c(NC(=O)c3ccc(F)cc3F)n[nH]c2C1(C)C)c1ccccc1 | –
14 | – | – | 0.6 | – | 1.6 | – | > 9.00 | – | – | CN(C)C[C@@H](OC(=O)N1Cc2c(NC(=O)C3(C(F)(F)F)CCC3)n[nH]c2C1(C)C)c1ccccc1 | –
15 | 1.5 | 46 | 0.42 | 24.1 | 1.5 | 2.8 | 8.15 | – | – | CN(C)C[C@@H](OC(=O)N1Cc2c(NC(=O)C3(C(F)(F)F)CC3)n[nH]c2C1(C)C)c1ccccc1 | –
16 | 0.5 | 20 | 0.4 | 69 | 2.08 | 2.2 | – | – | 8.7 | CN(C)C[C@@H](OC(=O)N1Cc2c(NC(=O)C3CCCO3)n[nH]c2C1(C)C)c1ccccc1 (mixture of isomers) | –
